Measurements pooled from the literature.
Protocols differ between the studies behind these lines.
Target: Membrane-associated tyrosine- and threonine-specific cdc2-inhibitory kinase (PKMYT1, Homo sapiens, UniProt Q99640)
One construct used (Q99640 1-499): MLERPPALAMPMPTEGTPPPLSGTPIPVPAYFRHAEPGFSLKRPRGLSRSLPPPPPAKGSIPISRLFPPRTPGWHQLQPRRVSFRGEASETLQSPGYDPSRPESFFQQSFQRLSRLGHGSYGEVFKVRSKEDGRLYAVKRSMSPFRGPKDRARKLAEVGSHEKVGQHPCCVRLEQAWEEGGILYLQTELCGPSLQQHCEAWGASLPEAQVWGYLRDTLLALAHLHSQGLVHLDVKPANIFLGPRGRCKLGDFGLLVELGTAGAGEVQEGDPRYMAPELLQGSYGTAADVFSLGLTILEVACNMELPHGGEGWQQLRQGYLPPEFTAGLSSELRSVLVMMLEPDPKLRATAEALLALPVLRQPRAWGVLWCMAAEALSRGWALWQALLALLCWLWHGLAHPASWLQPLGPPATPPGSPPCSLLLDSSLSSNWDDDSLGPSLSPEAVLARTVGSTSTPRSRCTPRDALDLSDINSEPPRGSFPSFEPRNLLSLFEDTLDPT

C[C@H](NC(=O)c1cnc2n1[C@](C)(Cc1ccc(C#N)cc1)C(=O)N2c1cc(Cl)c(F)c(Cl)c1)C(=O)NC1(c2ccccn2)CC1
remaining binding (cell-free assay, competition with immobilised ligand; 1 µM): 79%

c1cnn2ncc(-c3ccnc(N4CCC45COC5)n3)c2c1
remaining binding (binding; 1 µM): 97%

CC(C)(C)c1nc(-c2cccc(NS(=O)(=O)c3c(F)cccc3F)c2F)c(-c2ccnc(N)n2)s1
remaining activity (enzyme activity, inhibitor, radiometric; 1 µM): 88%

C=CCn1c(=O)c2cnc(Nc3ccc(N4CCN(C)CC4)cc3)nc2n1-c1cccc(C(C)(C)O)n1
ΔTm (thermal stability, DSF; 100 µM): 3 °C

CNCc1ccccc1-c1csc([C@H](C)Nc2nc(C)nc3cc(OC)c(OC)cc23)c1
remaining binding (cell-free assay, competition with immobilised ligand; 1 µM): 100%

Cc1ccc(C(=O)Nc2ccc(CN3CCN(C)CC3)c(C(F)(F)F)c2)cc1C#Cc1cnc2cccnn12
remaining activity (enzyme activity, inhibitor; 23.5 nM): 84%

O=C(Nc1cnn(-c2csc(C(=O)NC3COC3)c2)c1)Nc1ccccc1Cl
remaining activity (enzyme activity, inhibitor; 5 µM): 87%

Nc1ncnc2occ(-c3ccc(NC(=O)Nc4cc(C(F)(F)F)ccc4F)cc3)c12
remaining signal (cell-free assay, inhibitor; 20 µM): 75%

C[C@@H]1CCN(c2nccc(-c3cnn4ncccc34)n2)C1
remaining binding (binding; 1 µM): 99%

O=C(Nc1cnn(-c2csc(C(=O)NC3COC3)c2)c1)Nc1c(F)cccc1Cl
remaining activity (enzyme activity, inhibitor; 5 µM): 89.6%

CC(C)(C)c1nc2c(s1)c1nc(N)ncc1c1ccc(NS(=O)(=O)c3c(F)cccc3F)c(F)c12
remaining activity (enzyme activity, inhibitor, radiometric; 1 µM): 84%
